For experiment [1], the target named is T1, WT mIL-2 (Mus musculus, UniProt P04351).
T1 sequence (P04351 21-169): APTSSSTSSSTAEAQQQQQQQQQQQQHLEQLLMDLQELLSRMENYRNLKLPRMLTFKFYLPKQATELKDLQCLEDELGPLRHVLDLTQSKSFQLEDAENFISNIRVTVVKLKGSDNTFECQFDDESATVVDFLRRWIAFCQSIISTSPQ
The experiment can be described thus: NMR titration with line shape analysis. Format: binding. The essentials:
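Kd derived by line-shape analysis (TITAN) of fast-exchange shifts of the V129γ2 and L133δ2 methyl peaks. Errors propagated from spectral signal-to-noise.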

Experiment [2] addresses JES6-1. The experiment in a line: Isothermal titration calorimetry of mIL-2 into JES6-1. It counts as binding. The settings on record: ITC. (In general: ITC needs no label: the signal is the heat of the interaction.)
The test system of experiment [3] is IL-2Rα+ mouse CTLL-2 cells. The experiment in a line: STAT5 phosphorylation. It counts as cell-based. To be noted: IL-2Rα+ CTLL-2 cells.
The target in experiment [4] is wild-type mouse interleukin-2 (mouse, UniProt P04351). The experiment in a line: ITC.

Broadly, the Kd is the equilibrium constant for the complex coming apart. Read a low Kd as tighter binding. Consider `COC(=O)[C@H](Cc1ccc(C#Cc2ccccc2)cc1)NC(=O)C[C@H]1CCCN(C(=N)N)C1` [Ro 26-4550], for which binding in experiment [1] was put at a Kd of 39.4 ± 5.5 µM.

B1: WT mIL-2: wild-type mouse interleukin-2 (amino acids 1-149), recombinant, expressed in E. coli (protein, UniProt P04351 21-169, looked up)
Interleukin-2: APTSSSTSSSTAEAQQQQQQQQQQQQHLEQLLMDLQELLSRMENYRNLKLPRMLTFKFYLPKQATELKDLQCLEDELGPLRHVLDLTQSKSFQLEDAENFISNIRVTVVKLKGSDNTFECQFDDESATVVDFLRRWIAFCQSIISTSPQ
B1 returned a Kd in experiment [2] (20 °C, 20 mM phosphate pH 7.2, 150 mM NaCl) of 2 nM. That is a single-digit nanomolar value.

B2: R52A mIL-2: designed point mutant R52A of mouse IL-2 that eliminates all C-capping interactions (protein)
chain: APTSSSTSSSTAEAQQQQQQQQQQQQHLEQLLMDLQELLSRMENYRNLKLPAMLTFKFYLPKQATELKDLQCLEDELGPLRHVLDLTQSKSFQLEDAENFISNIRVTVVKLKGSDNTFECQFDDESATVVDFLRRWIAFCQSIISTSPQ
As to B2, the “decrease in binding affinity relative to WT mIL-2” value in experiment [2] is recorded as 1,000 fold. In addition, the “effect of JES6-1 on mIL-2-mediated STAT5 activation” value in experiment [3] is on record as “independent of JES6-1”.

B3: JES6-1 anti-mouse IL-2 monoclonal antibody (antibody, V domains shown)
VH: EIQLQQSGPELRRPGSSVKLSCKASGYNITDYLIHWVRHRPEHGLEWIGWIDPEDGETRYAQKFQSKATLTADTSSNAAYMQLSSLTPEDTATYFCARSLDSTYIYPFAYWGQGTLVTVSS
VL: DIVMTQSPFSLAVSEGEMVTINCKSSQSLLSSGNQKNYLAWYQQKPGQSPKLLIYYASTGQSGVPDRFIGSGSGTDFTLTISDVQAEDLADYYCLQHYISPPTFGAGTKLELK
In experiment [4], B3 showed a Kd of 2 nM and a dH of 12.7 kcal⋅mol^−1. In experiment [3], the “effect of JES6-1 on mIL-2-mediated STAT5 activation” value is on record as “fivefold reduced”.

(Values after paper PMC7132253 (Proceedings of the National Academy of Sciences of the …, 2020).)
